From PubChem
Most compounds without a hit are left out; they make up all but 1.4% or so of the library.
CAL PDZ FP-1 – CAL PDZ (human) peptide binding inhibition | Q9HD26 | purified CAL PDZ, TMR-peptide fluorescence polarization, 1 h | inhibition, % at 24.9 µM | actives 0.92% (n = 300,000) | AID 602252;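 active = mean inhibition of at least 30% with at least half of replicates also reaching 30%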
DDE Tn6 FP inh – inhibitors of Tn6 peptide binding to human fibrin DD(E); P02675; Fibrin DD(E) TRITC-Tn6 fluorescence polarization displacement; inhibition, % at 8.3 µM; actives 0.21% (n = 370,000); AID 720509;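 active = inhibition above a per-campaign cutoff: mean of compounds within control limits plus 3 SD, cut at about 15% in these data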
Target sequence (P02675 whole entry, looked up): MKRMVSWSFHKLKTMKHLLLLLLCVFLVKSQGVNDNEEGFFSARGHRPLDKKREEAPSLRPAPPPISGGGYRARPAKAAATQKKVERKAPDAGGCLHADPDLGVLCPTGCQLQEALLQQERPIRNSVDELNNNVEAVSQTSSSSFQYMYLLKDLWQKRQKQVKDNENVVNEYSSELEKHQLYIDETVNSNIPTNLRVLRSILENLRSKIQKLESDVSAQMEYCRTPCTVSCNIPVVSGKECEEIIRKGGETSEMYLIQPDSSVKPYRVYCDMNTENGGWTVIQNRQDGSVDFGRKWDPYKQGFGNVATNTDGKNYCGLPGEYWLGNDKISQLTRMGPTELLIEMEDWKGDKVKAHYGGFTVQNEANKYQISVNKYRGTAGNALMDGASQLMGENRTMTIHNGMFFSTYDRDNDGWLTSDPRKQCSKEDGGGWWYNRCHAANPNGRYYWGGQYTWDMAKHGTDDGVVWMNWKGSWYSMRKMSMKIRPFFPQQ
DDE Tn7 FP inh – inhibitors of Tn7 peptide binding to human fibrin DD(E). P02675. FP displacement of FITC-Tn7 peptide from fibrin DD(E); 0% = median of compound wells per plate. inhibition, % at 8.3 µM. actives 0.13% (n = 370,000). AID 720508;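 active = inhibition above the mean of compounds falling within the control limits plus 3 SD of them, cut at about 14% in these data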
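System: human fibrin DD(E); quantity: Fibrin-DD(E) at 2 µM final; also added: fluorescent Tn7 probe at 0.1 µM; compound dosing: single nominal test concentration of 8.3 µM per compound; schedule: 10 min preincubation, 3 h with tracer, room temperature; detection: fluorescence polarization of the labelled Tn7 tracer; repeats: one replicate per compound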
CAL PDZ FP-2 – blocks peptide binding to human CAL PDZ domain; Q9HD26; purified CAL PDZ, TMR-peptide fluorescence polarization, 1 h; inhibition, % at 20 µM; actives 0.02% (n = 330,000); AID 504414;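 active = highest replicate inhibition of at least 40%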
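Material – purified CerCALP PDZ construct · Detection – FP readout, S and P plane fluorescence · Measure – percent inhibition from loss of millipolarization · Controls – unlabelled peptide for full inhibition, DMSO wells as neutral · Probe or stimulus – TMR-labelled reporter peptide T*-PRC34 bound in PDZ groove · Times – 1 h at RT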
Arrestin-AP2 inh – inhibitors of human beta-arrestin and AP2 interaction; FITC-arrestin peptide / GST-AP2 beads, flow cytometry; AP2 beta2 appendage carries R879A mutation; inhibition, % at 10 µM; actives 0.31% (n = 340,000);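 active = inhibition above a set limit, near 3 SD of compounds lacking own fluorescence, cut at about 54% in these data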
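Material – GST-tagged AP2 beta2-adaptin appendage (R879A) on 4 µm glutathione beads · Probe or stimulus – fluorescein-tagged arrestin peptide at 50 nM final · Timing – 12 min plus 1 h, RT · Detection – bead flow cytometry, FITC channel · Read-out basis – inhibition as reduced fluorescein signal on beads, percent · Medium – PBS plus Tween 20 (0.05%) and BSA (0.1%)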
Of the large screens only hits and unclear results are named; the others gave an inactive call.

O=C(Nc1ccnn1C1CCN(CC2CC=CCC2)CC1)c1ccccc1Cl (stereo not given)	CAL PDZ FP-1 51
COc1ccc(-c2cc(C(=O)NN=Cc3cccn3C)[nH]n2)cc1	none (no result: CAL PDZ FP-1, CAL PDZ FP-2, Arrestin-AP2 inh)
CC(C)C[C@H]1CN([C@@H](Cc2ccccc2)CN2CCC[C@H]2CN2C(=O)C(=O)NC[C@@H]2Cc2ccccc2)C(=O)C(=O)N1CC1CCCCCC1	none (no result: CAL PDZ FP-1, CAL PDZ FP-2, Arrestin-AP2 inh)
C[C@H]1Cn2nnc(-c3ccccc3)c2Cn2c3ccccc3c(=O)n21	none (no result: CAL PDZ FP-1, CAL PDZ FP-2, Arrestin-AP2 inh)
COC(=O)[C@]12C[C@H](CC(=O)NCCc3ccccc3OC)C(=O)N(Cc3ccc(Cl)cc3Cl)C1=C[C@H](C(C)(C)C)O[C@@H]2C	none (no result: CAL PDZ FP-1, CAL PDZ FP-2, Arrestin-AP2 inh)
O=C(CSc1nccc(-c2cccs2)n1)Nc1ccc(Cl)cc1	none (no result: CAL PDZ FP-1)
COC(=O)C1CN(Cc2ccc(F)cc2)CCS(=O)(=O)N1Cc1cn(Cc2ccc(C)cc2)nn1 (stereo not given)	none (no result: CAL PDZ FP-1, CAL PDZ FP-2, Arrestin-AP2 inh)
COc1ccccc1/C=N\NC(=O)c1c(C)nc2ccc(Cl)cn12	none
O=C(CCC(=O)Nc1ccc(F)cc1)N/N=C/c1ccc(O)cc1O	none
COCc1cc(Sc2cccc(Cl)c2Cl)nc(-c2ccccc2)n1	CAL PDZ FP-1 36
CCOc1ccccc1NC(=O)C1CCN(C(=O)Cc2ccccc2)CC1	CAL PDZ FP-1 56.5
Cc1cccc(C(=O)OCC(=O)N2CCc3ccccc3C2)c1O	none
COc1ccccc1NC(=O)c1cccc(N2C(=O)C3C4C=CC(C4)C3C2=O)c1 (stereo not given)	CAL PDZ FP-1 50
Cc1c(C(=O)Nc2ccccn2)oc2c(Cl)cccc12	none
CCOC(=O)N1CCN(C(=O)C[C@H]2C(=O)N(Cc3ccc(OC)cc3)C3=CCCC[C@@]32C(=O)OCC)CC1	none (no result: CAL PDZ FP-1, CAL PDZ FP-2, Arrestin-AP2 inh)
COc1ccc(NC(=O)CC(C)CC(=O)NCc2ccc(F)cc2)c(OC)c1 (stereo not given)	none
O=C(/C=C/c1ccco1)Nc1ccc2c(c1)OCO2	CAL PDZ FP-1 60.0 (no result: CAL PDZ FP-2)
CC(=O)c1cc(Cl)ccc1OCC(=O)Nc1cccc(S(=O)(=O)N2CCCC2)c1	CAL PDZ FP-1 50
Nc1nnc(SCC(=O)c2ccc([N+](=O)[O-])cc2)s1	CAL PDZ FP-1 35
CC12CCC(=O)N1C(C(=O)N1CCN(c3ccccc3)CC1)CS2 (stereo not given)	none (no result: CAL PDZ FP-1)
O=C(Cc1ccccc1)N1CCC(Oc2cccnc2)CC1	none (no result: CAL PDZ FP-1, CAL PDZ FP-2, Arrestin-AP2 inh)
O=C(COc1ccc(F)cc1Br)N1CCN(S(=O)(=O)/C=C/c2ccccc2)CC1	CAL PDZ FP-1 54
C=C(C)C1CC=C(CN2CCN(Cc3ccccc3)CC2)CC1 (stereo not given)	none
COc1ccc(NC(=O)CC#N)cc1OC	CAL PDZ FP-1 30 (no result: CAL PDZ FP-2)
CC(C)(C)OC(=O)n1cc(C(=O)c2ccccc2O)cn1	CAL PDZ FP-1 70.3
COc1ccccc1OCC(O)Cn1nc(C)cc1C (stereo not given)	CAL PDZ FP-1 74
COC(=O)C(NC(=O)c1ccco1)(Nc1cc(C)ccn1)C(F)(F)F (stereo not given)	none
O=[N+]([O-])c1ccc(Oc2cccnc2)c([N+](=O)[O-])c1	CAL PDZ FP-1 37.0
COc1ccc(-n2c(SCC(=O)NN=Cc3c(O)ccc4ccccc34)nnc2-c2ccc(C(C)(C)C)cc2)cc1	none (no result: CAL PDZ FP-1, CAL PDZ FP-2, Arrestin-AP2 inh)
COC(=O)C(NC(=O)c1ccco1)(Nc1nc(C2CC2)cs1)C(F)(F)F (stereo not given)	CAL PDZ FP-1 37
Cc1c(C(=O)C(=O)NCc2ccco2)c2ccccc2n1C	CAL PDZ FP-1 56.2
O=C(CSCc1ccc(Cl)cc1)NN=C1CCCC1	CAL PDZ FP-1 72
COc1ccc(-n2nc(C(=O)NCC(=O)N3CCC(C)CC3)c3ccccc3c2=O)cc1	CAL PDZ FP-1 47
O=c1c(Cc2c(F)cccc2Cl)c(O)ccn1Cc1ccc(F)cc1	none
COc1ccccc1CCNC(=O)C1CCC(=O)N(Cc2cccc(F)c2)C1 (stereo not given)	none
Cc1ccc(S(=O)(=O)N2CCOCC2)cc1C(=O)N1CCN(c2ncccn2)CC1	CAL PDZ FP-1 51
CCCn1nc(NS(=O)(=O)c2ccccc2)c2cc3ccccc3nc21	CAL PDZ FP-1 58.4
O=C(NCCc1ccccc1)OCc1cn(Cc2ccc(C(F)(F)F)cc2)nn1	none (no result: CAL PDZ FP-1, CAL PDZ FP-2, Arrestin-AP2 inh)
C[C@H]1C(=O)CC[C@@]23CCCN2C(=O)CCC[C@@H]13	none (no result: CAL PDZ FP-1, CAL PDZ FP-2, Arrestin-AP2 inh)
O=C(CN1CCN(c2nc(-c3ccccc3)cs2)CC1)Nc1ccc(F)cc1F	none (no result: CAL PDZ FP-1, CAL PDZ FP-2, Arrestin-AP2 inh)
S=c1[nH]nc(-c2n[nH]c3c2CCC3)n1N=Cc1ccc(OCc2ccccc2)cc1	none (no result: CAL PDZ FP-1, CAL PDZ FP-2, Arrestin-AP2 inh)
COCCNC(=O)[C@]1(C#N)CC(=O)N(C)[C@@H]1c1ccccc1	none (no result: CAL PDZ FP-1, CAL PDZ FP-2, Arrestin-AP2 inh)
CCOC(=O)c1cc2nc(OCC)nc(OCC)c2[nH]1	CAL PDZ FP-1 40.6
C=CCOc1ccc(/C(O)=C2/C(=O)C(=O)N(CCCN3CCOCC3)C2c2ccc(OC)cc2)cc1 (stereo not given)	CAL PDZ FP-1 40 (no result: CAL PDZ FP-2)
Cc1cccc(CCNC(=O)Cn2ncc3c2-c2cc(C)ccc2OC3)c1	none (no result: CAL PDZ FP-1, CAL PDZ FP-2, Arrestin-AP2 inh)
O=c1cc(Cl)nc2ccccn12	CAL PDZ FP-1 37.7
CC12CCC(=O)N1C(C(=O)N1CCN(c3cccc(Cl)c3)CC1)CS2 (stereo not given)	CAL PDZ FP-1 80
COCCCNC(=O)Cc1ccc(S(=O)(=O)N2CCOCC2)s1	CAL PDZ FP-1 43
